Compounds with a hit are over-represented: about 1.4% of the library has one in this group of screens.
FXIIa inh – factor XIIa (human) inhibition; purified FXIIa, Boc-QGR-AMC fluorogenic substrate, 2 h; inhibition, % at 5 µM; hit rate 0.3% among 220,000; AID 800; in the data active = inhibition above about 40%;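 also: 0% = enzyme with no compound and 100% = blank without enzyme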
Target sequence (P00748 20-372 limits assumed): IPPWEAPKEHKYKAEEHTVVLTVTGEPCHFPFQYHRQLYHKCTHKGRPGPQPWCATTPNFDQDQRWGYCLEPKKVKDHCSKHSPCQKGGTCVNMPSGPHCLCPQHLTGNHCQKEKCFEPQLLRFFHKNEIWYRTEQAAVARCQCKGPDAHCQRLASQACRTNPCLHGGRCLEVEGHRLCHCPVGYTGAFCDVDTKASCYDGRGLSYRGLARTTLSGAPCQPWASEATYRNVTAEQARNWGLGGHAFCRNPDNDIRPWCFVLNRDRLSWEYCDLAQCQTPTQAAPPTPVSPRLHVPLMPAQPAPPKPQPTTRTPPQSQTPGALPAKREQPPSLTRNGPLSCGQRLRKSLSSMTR
Target sequence (P00748 373-615 limits assumed): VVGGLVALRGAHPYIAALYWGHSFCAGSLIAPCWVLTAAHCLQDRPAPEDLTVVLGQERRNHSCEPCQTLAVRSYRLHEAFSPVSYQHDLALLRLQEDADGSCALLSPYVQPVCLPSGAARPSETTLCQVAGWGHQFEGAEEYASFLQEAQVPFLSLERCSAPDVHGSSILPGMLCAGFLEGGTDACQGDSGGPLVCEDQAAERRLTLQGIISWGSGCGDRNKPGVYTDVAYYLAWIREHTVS
m-calpain inh – blocks pig calpain II enzyme activity; purified calpain II, fluorogenic peptide substrate, 30 min; inhibition, % at 16 µM; hit rate 0.37% among 220,000;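 active = inhibition above about 50%, limit read from the data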
FXIa inh – blocks human coagulation factor XIa protease activity; P03951; purified FXIa, Boc-Glu-Ala-Arg-AMC fluorogenic substrate; inhibition, % at 5 µM; hit rate 0.14% among 220,000;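 active = inhibition of at least 40%; inactive = inhibition below 40%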;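 also: fluorescence of freed AMC excited at 355 nm; 0% = enzyme without compound and 100% = no enzyme blank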
hK5 inh – inhibitors of human kallikrein 5; AID 873; recombinant hK5, fluorogenic AMC substrate cleavage; Q9Y337; inhibition, % at 5 µM; hit rate 0.59% among 210,000;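 active = inhibition of 40% or more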;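 also: 0% = enzyme controls without compound and 100% = no-enzyme blanks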
Thrombin inh – thrombin (human) inhibition. P00734. alpha-thrombin, Boc-VPR-AMC fluorogenic substrate cleavage. inhibition, % at 5 µM. hit rate 0.26% among 220,000. AID 1046;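 active = inhibition at or above 40%; inactive = inhibition below 40%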;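 also: 0% = enzyme with no compound and 100% = wells without enzyme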
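System: human alpha-thrombin protein; Compound dosing: one concentration per compound, 5 µM, with 0.2% DMSO; Timing: reaction at room temperature; Technique: AMC fluorescence, 355/460 nm; Controls: enzyme without compound as high, wells lacking enzyme as low.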
* hit, by the source's call; · = not tested or not shown.

SMILES | FXIIa inh | m-calpain inh | FXIa inh | hK5 inh | Thrombin inh
COCc1cc(C)nc(Oc2ccccc2)c1C#N | 3.3 | 0.4 | -4.0 | 1.4 | -1.9
CN1CCN(S(=O)(=O)c2ccc(Br)s2)CC1 | 47.8* | 5.6 | 2.5 | 33.0 | 18.3
Cc1ccc(NC(=O)CSc2nnc([C@H](C)NC(=O)OC(C)(C)C)o2)c(C)c1 | 107.4* | 27.8 | 20.6 | 24.0 | 5.5
C/C(=N/NC(=O)c1cc(-c2cccc([N+](=O)[O-])c2)n[nH]1)c1ccc(Cl)cc1 | 13.3 | 68.2* | 7.0 | -8.3 | -8.8
Cc1ccc(S(=O)(=O)N(Cc2cc3ccccc3[nH]c2=O)c2cccc(C)c2)cc1 | 5.7 | -11.7 | -3.1 | -1.5 | 2.4
CN1CCC(N(C)C(=S)NC(=O)c2cc(-c3cccc(Br)c3)nc3ccccc23)CC1 | 11.8 | 6.9 | 2.5 | 1.9 | 0.3
CC1=C(C(=O)OCc2ccccc2)C(c2cccs2)N2C(=O)CCSC2=N1 (stereo unspecified) | -4.5 | 60.6* | 1.8 | -23.1 | -3.0
COc1ccc(-c2cc(N)n(S(=O)(=O)c3ccc(F)cc3)n2)cc1OC | 10.7 | -8.8 | 3.1 | 2.5 | 0.1
COc1cc2c(cc1OC)C(c1cccs1)N(C(=O)c1ccc(S(=O)(=O)N(C)C)cc1)CC2 (stereo unspecified) | 9.6 | -34.8 | 0.9 | 6.7 | 1.5
O=C(c1ccc(Oc2ccccc2)cc1)c1nc2c(n1O)CCCC2 | -5.2 | 75.3* | -7.6 | -0.1 | -6.5
COc1ccc(C(=O)c2nc3c(n2O)CCCCC3)cc1 | 10.0 | 2.3 | 0.8 | -4.2 | -1.0
O=C(NC(=S)NNC(=O)[C@H]1C[C@@H]1c1ccccc1)c1cccc(F)c1 | 2.8 | -12.8 | -2.7 | -19.1 | -5.4
CCOC(=O)CSc1nnnn1-c1cccc2ccccc12 | 3.0 | 17.4 | 13.9 | 56.9* | 19.3
O=C(O)c1c2c(nc3ccc(S(=O)(=O)N4CCC(C(=O)NC5CCCCCC5)CC4)cc13)CCCC2 | 8.6 | -117.5 | -2.9 | -7.6 | -0.7
N/C(=N\OC(=O)COc1ccc2ccccc2c1)c1cccnc1 | 2.6 | -8.1 | -0.9 | 13.9 | -11.7
COc1ccc(NC(=O)COC(=O)c2ccc([N+](=O)[O-])o2)cc1Cl | 11.3 | -33.4 | 3.1 | 7.2 | 3.0
COc1cc(S(=O)(=O)N2CCN(C(=O)c3ccccc3F)CC2)c(OC)cc1NC(C)=O | 15.5 | 2.7 | 16.0 | 46.7* | 10.4
COc1ccc(S(=O)(=O)NCCOc2cccc3cccnc23)cc1OC | 30.4 | 16.2 | 42.1* | 11.1 | 11.4
O=C(CN(C(=O)c1ccc(Cl)cc1)C1CCCCC1)Nc1ccc(Cl)c([N+](=O)[O-])c1 | 10.7 | 8.7 | 5.8 | -6.1 | 1.9
Cc1cc(C)c2nc(C)cc(Nc3ccc(C(=O)N(C)C)cc3)c2c1 | 11.1 | 10.8 | -1.8 | 4.2 | 3.2
COc1cc(Nc2ncnc(N)n2)cc(OC)c1 | 2.2 | -14.3 | 2.0 | 1.8 | -1.4
C=CCn1c(SCC(=O)Nc2cccnc2Cl)nnc1-c1ccc(Cl)cc1 | 41.0* | 26.2 | 32.1 | -30.5 | -1.7
CCc1ccccc1NC(=O)N1CCC(NC(=O)C(Cc2ccccc2)NC(C)=O)CC1 (stereo unspecified) | 8.0 | -25.3 | -3.7 | -0.5 | -3.5
CC(C)N=C(NS(=O)(=O)c1ccccc1)C(Cl)(Cl)Cl | -3.2 | 5.2 | -2.3 | -8.1 | -6.3
CCN(C(=O)Cc1cccs1)c1nnc(-c2cccnc2)s1 | 6.3 | -24.8 | -5.1 | 43.8* | 14.1
SMILES | FXIIa inh | m-calpain inh | FXIa inh | hK5 inh | Thrombin inh
O=C(Nc1ncc(Cc2ccccc2)s1)c1cccs1 | 42.1* | 49.1 | 33.7 | -15.1 | 0.4
C#CC(C)OC(=O)Nc1cnccc1C(F)(F)F (stereo unspecified) | 12.0 | -10.7 | 3.0 | -2.9 | 2.7
CCCCCCCOC(=O)C1=C(C)Nc2ncnn2C1c1cccs1 (stereo unspecified) | 14.6 | -9.7 | 3.3 | 3.0 | 3.8
O=C(CC1CC2CCC1C2)Nc1nc(-c2ccccn2)cs1 (stereo unspecified) | 21.0 | 15.0 | 28.4 | 86.9* | 19.1
Cc1[nH]n(-c2ccc(C(=O)O)cc2)c(=O)c1CCO | 13.2 | 57.7* | -2.1 | -2.9 | -4.1
CCCOc1ccc(C2NC(=S)NC(c3ccccc3)=C2C(=O)Nc2ccc(C)cc2)cc1OC (stereo unspecified) | 8.9 | -37.4 | 6.9 | -6.0 | -10.8
CCn1c(Cc2ccccc2)nnc1SCC(=O)Nc1nccs1 | 26.4 | -7.8 | 16.2 | -10.2 | -2.2
Cc1[nH]c2ccccc2c1NC(=O)CN1CCN(C(=O)c2ccco2)CC1 | 59.3* | 18.0 | 38.4 | 20.4 | 35.3
N/C(=N\NC(=O)c1ccccc1)c1cc2ccccc2oc1=O | 5.1 | 59.5* | -3.1 | -5.5 | -6.5
Cn1c(C(=O)NC2CC2)cc(=O)n(C)c1=O | 10.5 | -3.8 | -4.8 | 3.1 | 1.3
COc1cccc(C(=O)Nc2nc(SCc3ccc(Cl)cc3)n[nH]2)c1 | 34.5 | 6.4 | 8.4 | 29.4 | 51.3*
CNC(=O)c1ccccc1Sc1ccccc1C#N | -6.7 | 9.7 | 0.4 | -6.2 | -3.0
Cc1ccc(-c2nc(NCc3ccco3)n(C(=O)c3ccco3)n2)cc1 | 3.9 | -105.3 | -3.9 | · | 22.3
CCOc1ccc(C2CC(=O)N(Nc3ccc([N+](=O)[O-])cc3[N+](=O)[O-])C2=O)cc1 (stereo unspecified) | 18.3 | 18.9 | 15.0 | 21.1 | 45.4*
CC(=O)N1c2ccccc2N2C(c3c(C)c(C)cc(C)c3C)=NON12 | 6.0 | 9.0 | 0.4 | -3.7 | 47.2*
NNC(=O)c1ccc(CSc2nc3ccccc3s2)cc1 | 48.6* | 14.0 | 30.8 | 26.6 | 13.5
O=C(Nc1ccc(Cl)c(Cl)c1)Nc1nnc(-c2ccncc2)s1 | 0.9 | 101.6* | -1.4 | -13.7 | -6.3
Cc1ccc(NC(=S)NCCc2ccccc2)nc1 | 12.6 | 15.7 | 53.9* | 9.8 | -1.2
CC(=O)Nc1ccc(NC(=O)CCn2c(=S)oc3ccccc32)cc1 | 48.8* | 17.3 | 26.4 | 19.1 | 28.1
CN(C)S(=O)(=O)N1CCN(c2cccc(Cl)c2)CC1 | 15.2 | 16.6 | -7.8 | 83.3* | 25.4
CC1CCCCN1C(=O)Cn1cc(/C=C2/C(=O)Nc3ccccc32)c2ccccc21 (stereo unspecified) | 16.9 | -78.0 | 3.3 | 4.7 | 4.5
CCOC(=O)Cn1cncc1-c1ccc([N+](=O)[O-])cc1 | 14.1 | -2.6 | 14.1 | -9.0 | -0.5
NC(=O)c1ccsc1NC(=O)CSc1nnc(C2CC2)n1Cc1ccccc1 | 16.4 | -1.4 | 9.7 | 48.1* | 59.2*
CC(=O)Nc1cccc(-c2nc3ccccc3c(=O)o2)c1 | 9.9 | -3.3 | 9.2 | 25.9 | 8.2
O=C(Cn1ncc2c1-c1ccccc1OC2)Nc1cccc(Cl)c1 | 13.7 | -7.0 | 1.8 | -4.2 | 1.3
c1ccc2c(-c3nnc4n3CCCCC4)cc(-c3ccncc3)nc2c1 | 13.2 | 21.8 | 2.9 | 19.8 | 45.3*
O=C1c2oc3ccccc3c(=O)c2C(c2cccc(F)c2)N1CCCO (stereo unspecified) | 51.0* | -24.5 | -7.1 | -2.8 | -2.5

Assay outcomes deposited in PubChem by several laboratories.
